{
  "source": "ChEMBL document CHEMBL1221386",
  "about": "“Synthesis and pharmacological evaluation of 3-aryl-3-azolylpropan-1-amines as selective triple serotonin/norepinephrine/dopamine reuptake inhibitors” (Bioorg Med Chem Lett, 2010)",
  "key": {"[1]": {"target": "Histamine H1 receptor (Homo sapiens) (UniProt P35367)", "sequence (P35367 whole entry)": "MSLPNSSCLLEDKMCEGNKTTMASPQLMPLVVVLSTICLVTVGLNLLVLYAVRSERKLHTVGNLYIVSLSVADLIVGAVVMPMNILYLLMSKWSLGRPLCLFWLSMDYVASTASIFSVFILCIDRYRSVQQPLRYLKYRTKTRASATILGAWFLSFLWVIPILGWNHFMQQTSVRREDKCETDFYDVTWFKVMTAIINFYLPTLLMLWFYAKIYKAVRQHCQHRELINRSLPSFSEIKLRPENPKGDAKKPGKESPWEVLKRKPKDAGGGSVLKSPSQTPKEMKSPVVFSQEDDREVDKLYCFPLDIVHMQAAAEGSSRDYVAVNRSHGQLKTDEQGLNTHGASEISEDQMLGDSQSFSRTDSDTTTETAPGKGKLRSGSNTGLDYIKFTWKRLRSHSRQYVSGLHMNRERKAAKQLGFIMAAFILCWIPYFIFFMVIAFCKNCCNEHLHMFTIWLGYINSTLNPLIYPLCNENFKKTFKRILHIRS", "assay": "Inhibition of histamine H1 receptor at 10 uM"}, "[2]": {"target": "T1, Muscarinic acetylcholine receptor M1 (Homo sapiens) (UniProt P11229)", "T1 sequence (whole entry)": "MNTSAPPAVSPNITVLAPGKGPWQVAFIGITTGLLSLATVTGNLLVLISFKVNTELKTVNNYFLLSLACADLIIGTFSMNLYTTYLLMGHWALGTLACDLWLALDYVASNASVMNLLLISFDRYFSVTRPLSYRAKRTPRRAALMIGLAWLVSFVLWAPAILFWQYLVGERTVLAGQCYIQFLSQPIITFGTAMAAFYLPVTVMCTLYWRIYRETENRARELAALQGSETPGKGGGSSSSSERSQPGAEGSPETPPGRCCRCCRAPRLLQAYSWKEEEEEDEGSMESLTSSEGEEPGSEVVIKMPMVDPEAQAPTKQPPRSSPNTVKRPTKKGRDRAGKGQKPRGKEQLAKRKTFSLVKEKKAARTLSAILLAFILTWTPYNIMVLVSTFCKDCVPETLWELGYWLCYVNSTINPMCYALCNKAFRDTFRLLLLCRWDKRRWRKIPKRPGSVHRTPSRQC", "assay": "Inhibition of muscarinic M1 receptor at 10 uM"}, "[3]": {"target": "T2, Sodium-dependent serotonin transporter (Homo sapiens, UniProt P31645)", "assay": "Inhibition of serotonin reuptake at human SERT expressed in HEK293 cells at 100 nM"}, "[4]": {"target": "T3, Cytochrome P450 1A2 (Homo sapiens, UniProt P05177)", "T3 sequence (P05177 whole entry)": "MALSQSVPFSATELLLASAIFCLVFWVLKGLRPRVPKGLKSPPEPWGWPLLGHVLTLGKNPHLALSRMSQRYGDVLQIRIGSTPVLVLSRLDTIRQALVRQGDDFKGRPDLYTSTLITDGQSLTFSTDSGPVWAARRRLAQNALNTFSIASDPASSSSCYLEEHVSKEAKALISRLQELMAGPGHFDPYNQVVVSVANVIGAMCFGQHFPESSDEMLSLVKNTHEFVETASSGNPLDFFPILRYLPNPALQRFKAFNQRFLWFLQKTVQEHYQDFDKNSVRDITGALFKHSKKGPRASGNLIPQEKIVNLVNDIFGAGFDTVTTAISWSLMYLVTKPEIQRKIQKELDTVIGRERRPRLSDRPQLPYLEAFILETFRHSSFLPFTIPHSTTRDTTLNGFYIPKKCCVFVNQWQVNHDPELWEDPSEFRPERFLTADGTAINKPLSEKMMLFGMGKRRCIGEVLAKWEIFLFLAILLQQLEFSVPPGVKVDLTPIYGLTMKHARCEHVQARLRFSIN", "assay": "Inhibition of CYP1A2", "type": "ADME"}, "[5]": {"target": "Cytochrome P450 2D6 (Homo sapiens, UniProt P10635)", "sequence (P10635 whole entry)": "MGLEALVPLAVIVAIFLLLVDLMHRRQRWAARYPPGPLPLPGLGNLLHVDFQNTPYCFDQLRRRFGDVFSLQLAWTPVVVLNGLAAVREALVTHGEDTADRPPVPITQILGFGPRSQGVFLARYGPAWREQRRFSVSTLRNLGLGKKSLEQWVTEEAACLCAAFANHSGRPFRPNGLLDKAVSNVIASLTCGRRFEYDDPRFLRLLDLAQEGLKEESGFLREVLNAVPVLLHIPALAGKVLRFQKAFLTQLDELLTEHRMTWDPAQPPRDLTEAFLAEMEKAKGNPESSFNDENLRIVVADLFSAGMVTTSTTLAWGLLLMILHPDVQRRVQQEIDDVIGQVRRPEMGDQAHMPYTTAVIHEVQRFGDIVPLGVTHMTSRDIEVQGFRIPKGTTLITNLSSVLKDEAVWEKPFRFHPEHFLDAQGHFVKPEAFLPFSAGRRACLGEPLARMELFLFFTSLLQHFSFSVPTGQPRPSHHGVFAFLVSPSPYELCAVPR", "assay": "Inhibition of CYP2D6", "type": "ADME"}, "[6]": {"test_system": "Mus musculus", "assay": "Antidepressant activity in mouse assessed as change in locomotion at 150 mg/kg, po", "type": "functional", "summary_of_the_method": "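Spontaneous locomotor activity in mice measured 1 h after oral dosing. Expressed relative to the control group set at 100%.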"}, "[7]": {"target": "T4, Sodium-dependent noradrenaline transporter (Homo sapiens, UniProt P23975)", "T4 sequence (P23975 whole entry)": "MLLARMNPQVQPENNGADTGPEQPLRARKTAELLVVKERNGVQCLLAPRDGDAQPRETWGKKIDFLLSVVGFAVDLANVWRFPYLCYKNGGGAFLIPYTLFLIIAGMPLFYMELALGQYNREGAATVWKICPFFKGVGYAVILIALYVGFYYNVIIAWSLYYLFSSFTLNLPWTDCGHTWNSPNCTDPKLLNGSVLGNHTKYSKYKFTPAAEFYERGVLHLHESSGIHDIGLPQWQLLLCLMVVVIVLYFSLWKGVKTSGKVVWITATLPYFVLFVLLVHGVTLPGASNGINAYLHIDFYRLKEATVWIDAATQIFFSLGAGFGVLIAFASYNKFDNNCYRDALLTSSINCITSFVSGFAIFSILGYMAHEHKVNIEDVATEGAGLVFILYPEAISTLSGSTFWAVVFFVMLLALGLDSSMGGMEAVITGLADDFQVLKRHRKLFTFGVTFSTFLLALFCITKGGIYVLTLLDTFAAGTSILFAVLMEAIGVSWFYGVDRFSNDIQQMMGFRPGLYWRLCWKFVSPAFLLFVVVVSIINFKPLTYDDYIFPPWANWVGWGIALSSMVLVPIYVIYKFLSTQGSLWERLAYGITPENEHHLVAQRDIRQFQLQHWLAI", "assay": "Inhibition of norepinephrine reuptake at human NET expressed in MDCK cells at 100 nM"}, "[8]": {"assay": "Cmax in rat at 10 mg/kg, po", "type": "ADME, organism-based", "set-up": "dose 10 mg/kg, route oral", "conditions": "in vivo"}, "[9]": {"target": "T5, Sodium-dependent dopamine transporter (Homo sapiens, UniProt Q01959)", "T5 sequence (Q01959 whole entry)": "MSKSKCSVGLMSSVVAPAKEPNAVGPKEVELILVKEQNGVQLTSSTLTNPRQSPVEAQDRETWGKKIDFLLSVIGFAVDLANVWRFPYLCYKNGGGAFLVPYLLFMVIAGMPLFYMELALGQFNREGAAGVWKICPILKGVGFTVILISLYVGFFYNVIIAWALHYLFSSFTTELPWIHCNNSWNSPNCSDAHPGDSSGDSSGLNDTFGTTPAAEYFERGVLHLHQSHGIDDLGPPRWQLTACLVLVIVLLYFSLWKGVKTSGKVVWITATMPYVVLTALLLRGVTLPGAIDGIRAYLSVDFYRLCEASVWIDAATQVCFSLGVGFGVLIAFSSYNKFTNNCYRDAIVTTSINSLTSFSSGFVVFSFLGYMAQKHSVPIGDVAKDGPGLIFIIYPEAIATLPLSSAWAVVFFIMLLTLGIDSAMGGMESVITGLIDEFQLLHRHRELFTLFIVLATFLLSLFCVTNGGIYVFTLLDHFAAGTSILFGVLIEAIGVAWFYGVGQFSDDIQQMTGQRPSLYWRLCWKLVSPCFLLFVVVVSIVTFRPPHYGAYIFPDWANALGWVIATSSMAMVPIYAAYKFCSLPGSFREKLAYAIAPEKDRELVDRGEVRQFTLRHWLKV", "assay": "Inhibition of dopamine reuptake at human dopamine transporter expressed in CHO cells", "type": "cell-based", "summary_of_the_method": "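CHO-K1 cells stably expressing human DAT, assayed for [3H]DA uptake in duplicate. Nomifensine served as standard. IC50 determined.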"}, "[10]": {"target": "Sodium-dependent serotonin transporter (Rattus norvegicus) (UniProt P31652)", "sequence (P31652 whole entry)": "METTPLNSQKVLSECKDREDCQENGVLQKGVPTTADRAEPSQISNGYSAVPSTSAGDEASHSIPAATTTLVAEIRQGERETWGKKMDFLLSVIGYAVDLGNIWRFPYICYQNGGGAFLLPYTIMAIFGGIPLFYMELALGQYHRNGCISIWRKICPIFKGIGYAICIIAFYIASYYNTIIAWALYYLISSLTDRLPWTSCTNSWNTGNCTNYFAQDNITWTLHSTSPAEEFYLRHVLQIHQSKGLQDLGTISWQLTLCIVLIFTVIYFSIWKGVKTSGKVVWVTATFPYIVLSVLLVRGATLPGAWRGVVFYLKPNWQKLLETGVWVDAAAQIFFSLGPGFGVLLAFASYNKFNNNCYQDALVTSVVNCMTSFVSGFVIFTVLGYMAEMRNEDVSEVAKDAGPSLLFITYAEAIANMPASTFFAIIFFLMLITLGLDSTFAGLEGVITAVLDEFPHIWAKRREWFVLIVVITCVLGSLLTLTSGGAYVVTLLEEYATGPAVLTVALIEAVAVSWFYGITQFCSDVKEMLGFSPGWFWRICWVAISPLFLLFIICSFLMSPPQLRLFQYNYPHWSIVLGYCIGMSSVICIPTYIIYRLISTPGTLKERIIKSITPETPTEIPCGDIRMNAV", "assay": "Displacement of [3H]paroxetine from SERT in rat cerebral cortex at 100 nM"}, "[11]": {"test_system": "Mus musculus", "assay": "Potentiation of […]-induced serotonin syndrome like behavior in po dosed mouse", "type": "functional", "conditions": "read-out: MED", "summary_of_the_method": "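Mice, oral dosing. For serotonin potentiation, 5-hydroxytryptophan (5-HTP, serotonin precursor) is given to induce serotonin syndrome-like head twitch/stereotypy counts. Response is expressed as % potentiation relative to control group (0%). Minimal effective dose is the lowest dose reaching p <0.05. Doses are in mg/kg.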"}, "[12]": {"test_system": "Mus musculus", "assay": "Anxiolytic activity in mouse assessed as inhibition of marble buried at 30 mg/kg, ip by marble burying test", "type": "functional", "conditions": "route intraperitoneal"}, "[13]": {"assay": "AUC in rat at 10 mg/kg, iv", "type": "ADME, organism-based", "set-up": "dose 10 mg/kg, route intravenous", "conditions": "plasma"}, "[14]": {"test_system": "Mus musculus", "assay": "Antidepressant activity in mouse assessed as reduction of mobility time at 3 mg/kg, po by tail suspension test", "type": "functional", "set-up": "scale not given: the % may be the effect or the level left", "summary_of_the_method": "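Mouse tail suspension test run as an oral dose–response. Read-out is percent reduction of immobility time; minimal effective dose taken at p<0.05.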"}, "[15]": {"assay": "Half life in rat at 10 mg/kg, po", "type": "ADME, organism-based", "set-up": "dose 10 mg/kg, route oral", "conditions": "in vivo"}, "[16]": {"assay": "AUC (0 to infinity) in rat at 10 mg/kg, po", "type": "ADME, organism-based", "set-up": "dose 10 mg/kg, route oral, time infinity", "conditions": "plasma"}, "[17]": {"test_system": "Mus musculus", "assay": "Antidepressant activity in mouse assessed as change in locomotion at 30 mg/kg, po", "type": "functional"}, "[18]": {"target": "Muscarinic acetylcholine receptor M3 (Homo sapiens) (UniProt P20309)", "sequence (P20309 whole entry, looked up)": "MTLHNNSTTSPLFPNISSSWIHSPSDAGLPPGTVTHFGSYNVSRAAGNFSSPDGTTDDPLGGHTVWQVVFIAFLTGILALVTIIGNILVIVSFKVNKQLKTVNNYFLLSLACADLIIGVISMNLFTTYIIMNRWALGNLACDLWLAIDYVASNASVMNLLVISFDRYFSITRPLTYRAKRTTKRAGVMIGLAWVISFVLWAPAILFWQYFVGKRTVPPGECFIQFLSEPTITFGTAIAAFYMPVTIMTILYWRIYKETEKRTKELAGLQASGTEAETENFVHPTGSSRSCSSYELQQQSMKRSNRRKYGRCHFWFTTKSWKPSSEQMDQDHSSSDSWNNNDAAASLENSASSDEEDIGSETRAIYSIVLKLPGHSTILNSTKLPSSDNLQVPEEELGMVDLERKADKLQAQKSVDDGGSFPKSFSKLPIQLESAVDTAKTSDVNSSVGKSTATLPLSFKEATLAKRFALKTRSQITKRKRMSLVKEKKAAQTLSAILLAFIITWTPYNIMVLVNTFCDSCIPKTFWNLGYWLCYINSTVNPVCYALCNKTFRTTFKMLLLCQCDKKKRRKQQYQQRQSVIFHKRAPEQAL", "assay": "Inhibition of muscarinic M3 receptor at 10 uM"}, "[19]": {"assay": "Clearance in rat at 10 mg/kg, iv", "type": "ADME, organism-based", "set-up": "dose 10 mg/kg, route intravenous", "conditions": "in vivo"}, "[20]": {"assay": "Oral bioavailability in rat at 10 mg/kg", "type": "ADME, organism-based", "conditions": "in vivo"}, "[21]": {"assay": "Half life in human liver microsomes", "type": "ADME, Microsome", "summary_of_the_method": "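Metabolic stability in human or rat liver microsomes. Half-lives measurable up to 60 min.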"}, "[22]": {"target": "T5, Sodium-dependent dopamine transporter", "assay": "Inhibition of dopamine reuptake at human dopamine transporter expressed in CHO cells at 100 nM"}, "[23]": {"test_system": "Mus musculus", "assay": "Antidepressant activity in po dosed mouse assessed as reduction of mobility time by tail suspension test", "type": "functional", "conditions": "read-out: MED", "summary_of_the_method": "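Mouse tail suspension test with oral dose–response. Read-out is immobility time, reported as % reduction of immobility. Minimal effective dose is the lowest dose giving p <0.05. Doses are in mg/kg.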"}, "[24]": {"target": "Cytochrome P450 3A4 (Homo sapiens, UniProt P08684)", "sequence (P08684 whole entry)": "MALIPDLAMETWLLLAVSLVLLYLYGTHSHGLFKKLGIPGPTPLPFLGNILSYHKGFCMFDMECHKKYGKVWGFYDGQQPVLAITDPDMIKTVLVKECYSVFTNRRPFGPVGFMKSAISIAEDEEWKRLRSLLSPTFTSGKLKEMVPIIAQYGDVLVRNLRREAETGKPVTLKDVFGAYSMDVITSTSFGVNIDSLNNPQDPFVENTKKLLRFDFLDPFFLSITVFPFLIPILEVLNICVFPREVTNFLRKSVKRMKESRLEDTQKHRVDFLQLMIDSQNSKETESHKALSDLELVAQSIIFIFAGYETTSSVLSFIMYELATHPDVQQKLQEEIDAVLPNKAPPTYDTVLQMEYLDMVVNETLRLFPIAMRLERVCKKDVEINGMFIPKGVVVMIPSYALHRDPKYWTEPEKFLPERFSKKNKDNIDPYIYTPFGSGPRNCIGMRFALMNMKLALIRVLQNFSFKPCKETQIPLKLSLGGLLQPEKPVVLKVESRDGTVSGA", "assay": "Inhibition of CYP3A4", "type": "ADME"}, "[25]": {"test_system": "Mus musculus", "assay": "Analgesic activity in mouse assessed as reduction of acetic acid-induced writhing at 30 mg/kg"}, "[26]": {"assay": "Cmax in rat at 10 mg/kg, iv", "type": "ADME, organism-based", "set-up": "dose 10 mg/kg, route intravenous", "conditions": "in vivo"}, "[27]": {"assay": "Volume of distribution at steady state in rat at 10 mg/kg, iv", "type": "ADME, organism-based", "set-up": "dose 10 mg/kg, route intravenous", "conditions": "in vivo, read-out: Vdss"}, "[28]": {"target": "T2, Sodium-dependent serotonin transporter", "assay": "Inhibition of serotonin reuptake at human SERT expressed in HEK293 cells", "type": "cell-based"}, "[29]": {"test_system": "Mus musculus", "assay": "Antidepressant activity in mouse assessed as change in locomotion at 90 mg/kg, po", "type": "functional"}, "[30]": {"target": "T4, Sodium-dependent noradrenaline transporter", "assay": "Inhibition of norepinephrine reuptake at human NET expressed in MDCK cells", "type": "cell-based"}},
  "note": "pIC50: −log10 of the molar value.",
  "data": [
    {"smiles": "CNCC[C@@H](c1ccc(Cl)c(Cl)c1)n1nnc(C)n1", "values": [
      {"measurement": "inhibition", "setting": "[1]", "value": "< 20", "unit": "%"},
      {"measurement": "inhibition", "setting": "[2]", "value": "< 20", "unit": "%"},
      {"measurement": "inhibition", "setting": "[3]", "value": 43, "unit": "%"},
      {"measurement": "pIC50", "setting": "[4]", "value": "< 5.00"},
      {"measurement": "pIC50", "setting": "[5]", "value": 5.16},
      {"measurement": "Activity", "setting": "[6]", "value": 134, "unit": "%"},
      {"measurement": "inhibition", "setting": "[7]", "value": 84, "unit": "%"},
      {"measurement": "Cmax", "setting": "[8]", "value": 0.334, "unit": "µg/mL"},
      {"measurement": "pIC50", "setting": "[9]", "value": 7.24},
      {"measurement": "inhibition", "setting": "[10]", "value": 61.2, "unit": "%"},
      {"measurement": "minimal effective dose", "setting": "[11]", "value": 30, "unit": "mg/kg"},
      {"measurement": "inhibition in vivo at 30 mg/kg", "setting": "[12]", "value": 94.4, "unit": "%"},
      {"measurement": "AUC", "setting": "[13]", "value": 3.83, "unit": "µg·h/mL"},
      {"measurement": "Activity", "setting": "[14]", "value": 59.6, "unit": "%"},
      {"measurement": "half-life", "setting": "[15]", "value": 5.48, "unit": "h"},
      {"measurement": "AUC(0-inf)", "setting": "[16]", "value": 1.79, "unit": "µg·h/mL"},
      {"measurement": "Activity", "setting": "[17]", "value": 92, "unit": "%"},
      {"measurement": "inhibition", "setting": "[18]", "value": "< 20", "unit": "%"},
      {"measurement": "clearance", "setting": "[19]", "value": 2.52, "unit": "L/h/kg"},
      {"measurement": "bioavailability", "setting": "[20]", "value": 43.2, "unit": "%"},
      {"measurement": "half-life", "setting": "[21]", "value": "> 1", "unit": "h"},
      {"measurement": "inhibition", "setting": "[22]", "value": 62, "unit": "%"},
      {"measurement": "minimal effective dose", "setting": "[23]", "value": 3, "unit": "mg/kg"},
      {"measurement": "pIC50", "setting": "[24]", "value": "< 5.00"},
      {"measurement": "inhibition in vivo at 30 mg/kg", "setting": "[25]", "value": 94.4, "unit": "%"},
      {"measurement": "Cmax", "setting": "[26]", "value": 3.83, "unit": "µg/mL"},
      {"measurement": "Vd", "setting": "[27]", "value": 6.8, "unit": "L/kg"},
      {"measurement": "pIC50", "setting": "[28]", "value": 6.84},
      {"measurement": "Activity", "setting": "[29]", "value": 142, "unit": "%"},
      {"measurement": "pIC50", "setting": "[30]", "value": 7.70}
    ]}
  ]
}
